Measurements published in PMC5552238 (EBioMedicine, 2017).

System: subcutaneous Hepa1-6 liver cancers
Assay: Subcutaneous Hepa1-6 liver cancers, 747 combined with low-dose sorafenib
Format: in vivo, mouse
Details: sorafenib low dose 10 mg/kg
Summary of the method: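 Hepa1-6 cells (1.5 × 106) injected into right flank; mice randomized at ~0.5 cm tumors. Test compound given i.p. daily (0.5% HPMC/0.2% Tween), alone or with sorafenib 10 mg/kg intragastric. Volume = 1/2a × b². End-point paraffin sections stained for F4/80, Arg-1 and cleaved caspase-3 (primary overnight at 4 °C, HRP secondary 1 h at 37 °C, DAB). Sorted intratumoral CD8+ T cells analysed by qRT-PCR normalized to GAPDH/L32.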

CNC(=O)c1cc(Oc2ccc(NC(=O)Nc3ccc(Cl)c(C(F)(F)F)c3)cc2)ccn1 [sorafenib]
therapeutic effect on subcutaneous tumors: no efficacy
